Bioassay records deposited in PubChem by several laboratories.
Sampled rows, rich in hits. Any-hit rate of the full collection: about 2.9%.
SENP8 block-1: human SENP8 protease inhibitors, primary screen, biochemical, fluorescence, Nedd8 protein substrate, uHTS; inhibition, % at 20 µM; 360,000 compounds, 0.64% hits; AID 602440, 2012; recombinant SENP8; in the data active = inhibition mostly above about 40%, no sharp cut-off; inactive = mostly below about 27%
SENP1 FRET inh: human SENP1 catalytic domain inhibitors, primary screen, biochemical, FRET, uHTS | 360,000 compounds, 0.21% hits | recombinant SENP1 catalytic domain, CyPet-SUMO1-YPet FRET cleavage | inhibition, % at 10 µM | Sentrin-specific protease 1 (Homo sapiens), Q9P0U3 | AID 624204, 2012;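 active = inhibition at least 30% at 10 µM, raw YFP signal under a set limit, fluorescence ratio 0.5 to 1.5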;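 note: 0% = enzyme with DMSO and 100% = no enzyme wells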
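Material: hSENP1 catalytic domain, recombinant; medium: Tris pH 8 with BME, BSA, NP40 and catalase; compound: single concentration of 10 µM compound, 0.5% DMSO final; technique: FRET read of cyan and yellow fluorescence; timing: 50 min enzyme reaction, room temperature, light-protected; reagent: SFCypet-SUMO1-SFYpet substrate at 25 nM; control set: no-enzyme low, enzyme-DMSO high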
HSP90 refold inh: HSP90 inhibitors, primary screen, cell lysate, luminescence; Rabbit reticulocyte lysate, luciferase refolding luminescence, 3 h; inhibition, % at 5.6 µM; 290,000 compounds, 0.91% hits; AID 1789, 2009;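 active = inhibition above the screen-wide mean plus 3 SD, computed separately per campaign, cut at about 16% in these data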;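 note: 0% = DMSO wells and 100% = 60 µM geldanamycin wells; inhibitors lower the luminescence because luciferase stays unfolded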
SENP7 inh: SENP7 protease inhibitors, primary screen, biochemical, luminescence, uHTS. Sentrin-specific protease 7 (Homo sapiens), Q9BQF6. recombinant SENP7, Z-RLRGG-aminoluciferin luminescence, 40 min. inhibition, % at 5 µM. 330,000 compounds, 1.5% hits. AID 434973, 2010;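 active = inhibition above about 50% at the single test dose, limit read from the data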;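 note: plate controls were DMSO with enzyme for no effect and no enzyme buffer wells for full effect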
SENP8 block-2: SENP8 protease inhibitors, primary screen, biochemical, luminescence | 330,000 compounds, 1.2% hits | purified SENP8, Z-RLRGG-aminoluciferin cleavage | inhibition, % at 10 µM; in the data active = inhibition above about 50%
SENP6 block: SENP6 protease inhibitors, primary screen, biochemical, luminescence, uHTS; AID 2599, 2010; Recombinant SENP6 catalytic domain, aminoluciferin luminescence; inhibition, % at 10 µM; 330,000 compounds, 1.8% hits;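 active = inhibition above about 50% at the single tested dose, limit read from the data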;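 note: plate controls were DMSO wells with enzyme for no effect and DMSO wells lacking enzyme for full effect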
HSP90 inh confirm: HSP90 inhibitors, confirmation, cell lysate, luminescence. shares compounds with HSP90 refold inh. rabbit reticulocyte lysate, luciferase refolding luminescence, 3 h. inhibition, % at 5.9 µM. 2,300 compounds, 64% hits. AID 1846, 2009; in the data active = inhibition above about 18%;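 note: 0% = vehicle wells and 100% = reference inhibitor wells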
FLuc counter: firefly luciferase inhibitors, HSP90 counter-screen, confirmation, artefact control for HSP90 inhibitor project, biochemical, luminescence, triplicate. inhibition, % at 5.9 µM. shares compounds with HSP90 refold inh. purified native firefly luciferase. AID 1847, 2009. 2,300 compounds, 48% hits;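 active = inhibition above the mean inhibition of all tested sample wells plus 3 SD, cut at about 10% in these data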;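 note: 0% = DMSO with luciferase and 100% = wells lacking luciferase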
Numbers without * were called inactive.

For COc1ccc(NC(=O)CN(C)C(=O)CNC(=O)c2ccc3c(c2)OCO3)cc1 the results were SENP8 block-1 6, SENP1 FRET inh -3, SENP7 inh -10, SENP8 block-2 -12 and SENP6 block -3.
Screening CC(=O)N/N=C\c1cccc(OC/C=C/c2ccccc2)c1 returned SENP8 block-1 -7, SENP1 FRET inh 1, HSP90 refold inh 21*, SENP7 inh -3, SENP8 block-2 -1, SENP6 block -15, HSP90 inh confirm 19* and FLuc counter -13.
For Cn1cccc1/C=C1\SC(=S)N(NC(=O)c2ccccc2O)C1=O the results were SENP8 block-1 47*, SENP1 FRET inh -69, HSP90 refold inh 2, SENP7 inh 0, SENP8 block-2 7 and SENP6 block -19.
Cc1cc(O)c(Sc2ncn[nH]2)cc1NS(=O)(=O)c1ccc(Cl)cc1 was read as SENP8 block-1 18, SENP1 FRET inh 2, SENP7 inh 8, SENP8 block-2 0 and SENP6 block 0.
`O=C(Nc1cccc(Cl)c1)c1cccc(Oc2ccc([N+](=O)[O-])cc2Cl)c1` gave SENP8 block-1 -3, SENP1 FRET inh 3, HSP90 refold inh 1, SENP7 inh -13, SENP8 block-2 -13 and SENP6 block -13.
COc1ccccc1NC(=O)CSc1nc2ccccc2cc1Cc1ccccc1 was read as SENP8 block-1 13, SENP1 FRET inh 2, HSP90 refold inh 31*, SENP7 inh 11, SENP8 block-2 -10, SENP6 block -21, HSP90 inh confirm 24* and FLuc counter -12.
Screening CC(C)Cn1c(SCC(=O)N(C)c2c(N)n(Cc3ccccc3)c(=O)[nH]c2=O)nc2ccccc21 returned SENP8 block-1 -3, SENP1 FRET inh -1, SENP7 inh 6, SENP8 block-2 0 and SENP6 block -11.
For Cc1ccc(S(=O)(=O)N2CCOCC2)cc1NC(=O)COC(=O)CCc1c[nH]c2ccccc12 the results were SENP8 block-1 -1, SENP1 FRET inh 2, SENP7 inh 4, SENP8 block-2 -9 and SENP6 block -13.
`OC(COc1cccc2ccccc12)CN1CCN(c2ccccc2)CC1` (centres undefined) gave SENP8 block-1 23, SENP1 FRET inh 2, HSP90 refold inh 12, SENP7 inh 7, SENP8 block-2 -4, SENP6 block 5, HSP90 inh confirm 7 and FLuc counter 0.
For Nc1c(C(=O)OCC2CCCO2)c2nc3ccccc3nc2n1C1CCCC1 (centres undefined) the results were SENP8 block-1 -288, SENP1 FRET inh -55, HSP90 refold inh 17*, SENP7 inh -2, SENP8 block-2 11, SENP6 block -1, HSP90 inh confirm -2 and FLuc counter -8.
For O=C(NCc1cccc(Cl)c1)c1ccc(S(=O)(=O)N2CCCCC2)cc1 the results were SENP8 block-1 13 and SENP1 FRET inh 3.
For CCCCNC(=S)N1CCN(CC)CC1 the results were SENP8 block-1 19, SENP1 FRET inh -3, HSP90 refold inh 53*, SENP7 inh -6, SENP8 block-2 11, SENP6 block 15, HSP90 inh confirm 0 and FLuc counter -3.
`O=C(N/N=C/c1ccc(-c2ccccc2[N+](=O)[O-])o1)c1cccnc1` gave SENP8 block-1 9, SENP1 FRET inh -1, HSP90 refold inh 32*, SENP7 inh 17, SENP8 block-2 44, SENP6 block 32, HSP90 inh confirm 6 and FLuc counter -8.
